# Laboratory results taken from paper PMC6500982 (Cancer Science, 2019).
# Test: Safety and tolerability
# Assay type: in vivo, human
# In short: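 Patients (enrolled January 2015–February 2016) received oral test compound in four cohorts: 160, 320 or 480 mg QD, or 300 mg BID. Dosing continued until progression, unacceptable AEs or consent withdrawal. AEs were graded by CTCAE v4.0, alongside laboratory tests, vital signs and ECGs. The safety population was all patients receiving ≥1 dose.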
smiles,measurement,setting,value
CC#CC(=O)N1CC[C@@H](n2c(=O)n(-c3ccc(Oc4ccccc4)cc3)c3c(N)ncnc32)C1 [tirabrutinib],"All AEs, Any grade",160 mg QD N = 3,3 (100.0) n (%)
same,"All AEs, Grade ≥3",160 mg QD N = 3,1 (33.3) n (%)
same,"Anemia, Any grade",160 mg QD N = 3,0 n (%)
same,"Anemia, Grade ≥3",160 mg QD N = 3,0 n (%)
same,"Arthralgia, Any grade",160 mg QD N = 3,1 (33.3) n (%)
same,"Arthralgia, Grade ≥3",160 mg QD N = 3,0 n (%)
same,"Aspartate aminotransferase increased, Any grade",160 mg QD N = 3,0 n (%)
same,"Aspartate aminotransferase increased, Grade ≥3",160 mg QD N = 3,0 n (%)
same,"Constipation, Any grade",160 mg QD N = 3,0 n (%)
same,"Constipation, Grade ≥3",160 mg QD N = 3,0 n (%)
same,"Cystitis, Any grade",160 mg QD N = 3,0 n (%)
same,"Cystitis, Grade ≥3",160 mg QD N = 3,0 n (%)
same,"Diarrhea, Any grade",160 mg QD N = 3,0 n (%)
same,"Diarrhea, Grade ≥3",160 mg QD N = 3,0 n (%)
same,"Dysgeusia, Any grade",160 mg QD N = 3,0 n (%)
same,"Dysgeusia, Grade ≥3",160 mg QD N = 3,0 n (%)
same,"Gamma‐glutamyltransferase increased, Any grade",160 mg QD N = 3,0 n (%)
same,"Gamma‐glutamyltransferase increased, Grade ≥3",160 mg QD N = 3,0 n (%)
same,"Headache, Any grade",160 mg QD N = 3,1 (33.3) n (%)
same,"Headache, Grade ≥3",160 mg QD N = 3,0 n (%)
same,"Hypokalemia, Any grade",160 mg QD N = 3,0 n (%)
same,"Hypokalemia, Grade ≥3",160 mg QD N = 3,0 n (%)
same,"Hypophosphatemia, Any grade",160 mg QD N = 3,0 n (%)
same,"Hypophosphatemia, Grade ≥3",160 mg QD N = 3,0 n (%)
same,"Insomnia, Any grade",160 mg QD N = 3,0 n (%)
same,"Insomnia, Grade ≥3",160 mg QD N = 3,0 n (%)
same,"Leukopenia, Any grade",160 mg QD N = 3,0 n (%)
same,"Leukopenia, Grade ≥3",160 mg QD N = 3,0 n (%)
same,"Lymphopenia, Any grade",160 mg QD N = 3,0 n (%)
same,"Lymphopenia, Grade ≥3",160 mg QD N = 3,0 n (%)
same,"Malaise, Any grade",160 mg QD N = 3,2 (66.7) n (%)
same,"Malaise, Grade ≥3",160 mg QD N = 3,0 n (%)
same,"Myalgia, Any grade",160 mg QD N = 3,2 (66.7) n (%)
same,"Myalgia, Grade ≥3",160 mg QD N = 3,0 n (%)
same,"Nasopharyngitis, Any grade",160 mg QD N = 3,1 (33.3) n (%)
same,"Nasopharyngitis, Grade ≥3",160 mg QD N = 3,0 n (%)
same,"Nausea, Any grade",160 mg QD N = 3,0 n (%)
same,"Nausea, Grade ≥3",160 mg QD N = 3,0 n (%)
same,"Neutropenia, Any grade",160 mg QD N = 3,1 (33.3) n (%)
same,"Neutropenia, Grade ≥3",160 mg QD N = 3,1 (33.3) n (%)
same,"Pharyngitis, Any grade",160 mg QD N = 3,1 (33.3) n (%)
same,"Pharyngitis, Grade ≥3",160 mg QD N = 3,0 n (%)
same,"Pyrexia, Any grade",160 mg QD N = 3,0 n (%)
same,"Pyrexia, Grade ≥3",160 mg QD N = 3,0 n (%)
same,"Rash, Any grade",160 mg QD N = 3,1 (33.3) n (%)
same,"Rash, Grade ≥3",160 mg QD N = 3,0 n (%)
same,"Thrombocytopenia, Any grade",160 mg QD N = 3,0 n (%)
same,"Thrombocytopenia, Grade ≥3",160 mg QD N = 3,0 n (%)
same,"Upper respiratory tract inflammation, Any grade",160 mg QD N = 3,1 (33.3) n (%)
same,"Upper respiratory tract inflammation, Grade ≥3",160 mg QD N = 3,0 n (%)
same,"Vomiting, Any grade",160 mg QD N = 3,0 n (%)
same,"Vomiting, Grade ≥3",160 mg QD N = 3,0 n (%)
same,"All AEs, Any grade",300 mg BID N = 7,7 (100.0) n (%)
same,"All AEs, Grade ≥3",300 mg BID N = 7,3 (42.9) n (%)
same,"Anemia, Any grade",300 mg BID N = 7,1 (14.3) n (%)
same,"Anemia, Grade ≥3",300 mg BID N = 7,1 (14.3) n (%)
same,"Arthralgia, Any grade",300 mg BID N = 7,1 (14.3) n (%)
same,"Arthralgia, Grade ≥3",300 mg BID N = 7,0 n (%)
same,"Aspartate aminotransferase increased, Any grade",300 mg BID N = 7,1 (14.3) n (%)
same,"Aspartate aminotransferase increased, Grade ≥3",300 mg BID N = 7,0 n (%)
same,"Constipation, Any grade",300 mg BID N = 7,1 (14.3) n (%)
same,"Constipation, Grade ≥3",300 mg BID N = 7,0 n (%)
same,"Cystitis, Any grade",300 mg BID N = 7,1 (14.3) n (%)
same,"Cystitis, Grade ≥3",300 mg BID N = 7,0 n (%)
same,"Diarrhea, Any grade",300 mg BID N = 7,2 (28.6) n (%)
same,"Diarrhea, Grade ≥3",300 mg BID N = 7,0 n (%)
same,"Dysgeusia, Any grade",300 mg BID N = 7,1 (14.3) n (%)
same,"Dysgeusia, Grade ≥3",300 mg BID N = 7,0 n (%)
same,"Gamma‐glutamyltransferase increased, Any grade",300 mg BID N = 7,1 (14.3) n (%)
same,"Gamma‐glutamyltransferase increased, Grade ≥3",300 mg BID N = 7,0 n (%)
same,"Headache, Any grade",300 mg BID N = 7,1 (14.3) n (%)
same,"Headache, Grade ≥3",300 mg BID N = 7,0 n (%)
same,"Hypokalemia, Any grade",300 mg BID N = 7,0 n (%)
same,"Hypokalemia, Grade ≥3",300 mg BID N = 7,0 n (%)
same,"Hypophosphatemia, Any grade",300 mg BID N = 7,0 n (%)
same,"Hypophosphatemia, Grade ≥3",300 mg BID N = 7,0 n (%)
same,"Insomnia, Any grade",300 mg BID N = 7,3 (42.9) n (%)
same,"Insomnia, Grade ≥3",300 mg BID N = 7,0 n (%)
same,"Leukopenia, Any grade",300 mg BID N = 7,0 n (%)
same,"Leukopenia, Grade ≥3",300 mg BID N = 7,0 n (%)
same,"Lymphopenia, Any grade",300 mg BID N = 7,0 n (%)
same,"Lymphopenia, Grade ≥3",300 mg BID N = 7,0 n (%)
same,"Malaise, Any grade",300 mg BID N = 7,0 n (%)
same,"Malaise, Grade ≥3",300 mg BID N = 7,0 n (%)
same,"Myalgia, Any grade",300 mg BID N = 7,0 n (%)
same,"Myalgia, Grade ≥3",300 mg BID N = 7,0 n (%)
same,"Nasopharyngitis, Any grade",300 mg BID N = 7,1 (14.3) n (%)
same,"Nasopharyngitis, Grade ≥3",300 mg BID N = 7,0 n (%)
same,"Nausea, Any grade",300 mg BID N = 7,2 (28.6) n (%)
same,"Nausea, Grade ≥3",300 mg BID N = 7,0 n (%)
same,"Neutropenia, Any grade",300 mg BID N = 7,0 n (%)
same,"Neutropenia, Grade ≥3",300 mg BID N = 7,0 n (%)
same,"Pharyngitis, Any grade",300 mg BID N = 7,1 (14.3) n (%)
same,"Pharyngitis, Grade ≥3",300 mg BID N = 7,0 n (%)
same,"Pyrexia, Any grade",300 mg BID N = 7,2 (28.6) n (%)
same,"Pyrexia, Grade ≥3",300 mg BID N = 7,0 n (%)
same,"Rash, Any grade",300 mg BID N = 7,1 (14.3) n (%)
same,"Rash, Grade ≥3",300 mg BID N = 7,0 n (%)
same,"Thrombocytopenia, Any grade",300 mg BID N = 7,0 n (%)
same,"Thrombocytopenia, Grade ≥3",300 mg BID N = 7,0 n (%)
same,"Upper respiratory tract inflammation, Any grade",300 mg BID N = 7,0 n (%)
same,"Upper respiratory tract inflammation, Grade ≥3",300 mg BID N = 7,0 n (%)
same,"Vomiting, Any grade",300 mg BID N = 7,2 (28.6) n (%)
same,"Vomiting, Grade ≥3",300 mg BID N = 7,0 n (%)
same,"All AEs, Any grade",320 mg QD N = 3,3 (100.0) n (%)
same,"All AEs, Grade ≥3",320 mg QD N = 3,2 (66.7) n (%)
same,"Anemia, Any grade",320 mg QD N = 3,0 n (%)
same,"Anemia, Grade ≥3",320 mg QD N = 3,0 n (%)
same,"Arthralgia, Any grade",320 mg QD N = 3,1 (33.3) n (%)
same,"Arthralgia, Grade ≥3",320 mg QD N = 3,0 n (%)
same,"Aspartate aminotransferase increased, Any grade",320 mg QD N = 3,0 n (%)
same,"Aspartate aminotransferase increased, Grade ≥3",320 mg QD N = 3,0 n (%)
same,"Constipation, Any grade",320 mg QD N = 3,1 (33.3) n (%)
same,"Constipation, Grade ≥3",320 mg QD N = 3,0 n (%)
same,"Cystitis, Any grade",320 mg QD N = 3,1 (33.3) n (%)
same,"Cystitis, Grade ≥3",320 mg QD N = 3,0 n (%)
same,"Diarrhea, Any grade",320 mg QD N = 3,1 (33.3) n (%)
same,"Diarrhea, Grade ≥3",320 mg QD N = 3,0 n (%)
same,"Dysgeusia, Any grade",320 mg QD N = 3,0 n (%)
same,"Dysgeusia, Grade ≥3",320 mg QD N = 3,0 n (%)
same,"Gamma‐glutamyltransferase increased, Any grade",320 mg QD N = 3,1 (33.3) n (%)
same,"Gamma‐glutamyltransferase increased, Grade ≥3",320 mg QD N = 3,0 n (%)
same,"Headache, Any grade",320 mg QD N = 3,0 n (%)
same,"Headache, Grade ≥3",320 mg QD N = 3,0 n (%)
same,"Hypokalemia, Any grade",320 mg QD N = 3,0 n (%)
same,"Hypokalemia, Grade ≥3",320 mg QD N = 3,0 n (%)
same,"Hypophosphatemia, Any grade",320 mg QD N = 3,0 n (%)
same,"Hypophosphatemia, Grade ≥3",320 mg QD N = 3,0 n (%)
same,"Insomnia, Any grade",320 mg QD N = 3,0 n (%)
same,"Insomnia, Grade ≥3",320 mg QD N = 3,0 n (%)
same,"Leukopenia, Any grade",320 mg QD N = 3,2 (66.7) n (%)
same,"Leukopenia, Grade ≥3",320 mg QD N = 3,2 (66.7) n (%)
same,"Lymphopenia, Any grade",320 mg QD N = 3,1 (33.3) n (%)
same,"Lymphopenia, Grade ≥3",320 mg QD N = 3,1 (33.3) n (%)
same,"Malaise, Any grade",320 mg QD N = 3,0 n (%)
same,"Malaise, Grade ≥3",320 mg QD N = 3,0 n (%)
